From ChEMBL document CHEMBL3352303, “Characterization of TRIF selectivity in the AGP class of lipid A mimetics: role of secondary lipid chains” (Bioorg Med Chem Lett, 2015)

Each compound was assayed against Toll-like receptor 4/MD-2 (Homo sapiens, UniProt O00206+Q9Y6Y9) (assay: Activation of TLR4/MD2 (unknown origin) expressed in HEK293 cells co-expressing CD14 assessed as induction of MyD88-dependent NF-kappaB activity after 24 hrs by NF-kappaB SEAP reporter gene assay). Settings: hek293, 24 h.
Type: cell-based
Summary of the method: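 HEK293 cells stably transfected with human TLR4, MD-2, CD14 and an NF-κB-inducible promoter driving secreted embryonic alkaline phosphatase (SEAP). Compounds formulated at 2 mg/mL in 2% aq. glycerol (stock), applied as a dose response for 24 h. Read-out was relative SEAP activity in cell culture supernatants.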

Chain of Toll-like receptor 4/MD-2 (O00206 whole entry): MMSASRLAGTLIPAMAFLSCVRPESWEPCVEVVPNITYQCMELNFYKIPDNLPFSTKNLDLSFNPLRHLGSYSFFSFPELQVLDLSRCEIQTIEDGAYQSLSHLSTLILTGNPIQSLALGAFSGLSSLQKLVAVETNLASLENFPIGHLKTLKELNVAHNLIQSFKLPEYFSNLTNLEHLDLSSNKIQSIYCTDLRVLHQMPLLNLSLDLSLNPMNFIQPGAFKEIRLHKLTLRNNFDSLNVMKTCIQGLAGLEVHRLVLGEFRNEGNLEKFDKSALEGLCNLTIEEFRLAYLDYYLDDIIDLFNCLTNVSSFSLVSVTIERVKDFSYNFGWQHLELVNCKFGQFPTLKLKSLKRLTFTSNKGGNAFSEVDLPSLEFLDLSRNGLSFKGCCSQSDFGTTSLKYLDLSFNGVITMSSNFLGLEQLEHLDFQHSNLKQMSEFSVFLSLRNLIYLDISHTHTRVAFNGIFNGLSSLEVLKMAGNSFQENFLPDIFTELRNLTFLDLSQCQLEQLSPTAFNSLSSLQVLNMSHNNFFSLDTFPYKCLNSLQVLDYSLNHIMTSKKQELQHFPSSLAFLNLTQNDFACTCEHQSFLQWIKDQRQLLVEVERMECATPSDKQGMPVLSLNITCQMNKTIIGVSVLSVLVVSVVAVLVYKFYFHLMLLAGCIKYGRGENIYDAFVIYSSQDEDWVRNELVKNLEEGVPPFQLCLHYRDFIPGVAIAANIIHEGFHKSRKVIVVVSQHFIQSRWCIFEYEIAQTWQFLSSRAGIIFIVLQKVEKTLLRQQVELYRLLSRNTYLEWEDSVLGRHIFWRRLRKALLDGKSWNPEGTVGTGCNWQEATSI
Chain of Toll-like receptor 4/MD-2 (Q9Y6Y9 whole entry): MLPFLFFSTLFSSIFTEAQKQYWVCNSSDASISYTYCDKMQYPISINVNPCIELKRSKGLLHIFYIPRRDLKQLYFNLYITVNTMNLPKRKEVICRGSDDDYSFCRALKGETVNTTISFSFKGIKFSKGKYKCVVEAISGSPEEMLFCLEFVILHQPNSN

Compound	Activity
CCCCCCCCCCCCCC(=O)O[C@H](CCCCCCCCCCC)CC(=O)N[C@H]1[C@H](OC[C@H](NC(=O)C[C@@H](CCCCCCCCCCC)OC(=O)CCCCCCCCCCCCC)C(=O)O)O[C@H](CO)[C@@H](OP(=O)(O)O)[C@@H]1OC(=O)C[C@@H](CCCCCCCCCCC)OC(=O)CCCCCCCCCCCCC	Non-toxic
CCCCCCCCCCC[C@H](CC(=O)N[C@H]1[C@H](OC[C@@H](NC(=O)C[C@@H](CCCCCCCCCCC)OC(=O)CCCCCCCCC)C(=O)O)O[C@H](CO)[C@@H](OP(=O)(O)O)[C@@H]1OC(=O)C[C@@H](CCCCCCCCCCC)OC(=O)CCCCCCCCC)OC(=O)CCCCCCCCC	Toxic
CCCCCCCCCCC[C@H](CC(=O)N[C@H]1[C@H](OC[C@@H](NC(=O)C[C@@H](CCCCCCCCCCC)OCCCCCCCCCC)C(=O)O)O[C@H](CO)[C@@H](OP(=O)(O)O)[C@@H]1OC(=O)C[C@@H](CCCCCCCCCCC)OCCCCCCCCCC)OCCCCCCCCCC	Non-toxic
CCCCCCCCCCC[C@H](CC(=O)O[C@@H]1[C@@H](NC(=O)C[C@@H](CCCCCCCCCCC)OC(=O)CCCCCCCCC)[C@H](OC[C@@H](NC(=O)C[C@@H](CCCCCCCCCCC)OC(=O)CCCCCCCCC)C(=O)O)O[C@H](CO)[C@H]1OP(=O)(O)O)OCCCCCCCCCC	Toxic
CCCCCCCCCCC[C@H](CC(=O)N[C@H]1[C@H](OC[C@@H](NC(=O)C[C@@H](CCCCCCCCCCC)OC(=O)CCCCCCCCC)C(=O)O)O[C@H](CO)[C@@H](OP(=O)(O)O)[C@@H]1OC(=O)C[C@@H](CCCCCCCCCCC)OC(=O)CCCCCCCCC)OCCCCCCCCCC	Non-toxic
CCCCCCCCCCC[C@H](CC(=O)N[C@H](CO[C@@H]1O[C@H](CO)[C@@H](OP(=O)(O)O)[C@H](OC(=O)C[C@@H](CCCCCCCCCCC)OC(=O)CCCCCCCCC)[C@H]1NC(=O)C[C@@H](CCCCCCCCCCC)OC(=O)CCCCCCCCC)C(=O)O)OCCCCCCCCCC	Non-toxic
CCCCCCCCCCC[C@H](CC(=O)N[C@H]1[C@H](OC[C@@H](NC(=O)C[C@@H](CCCCCCCCCCC)OCCCCCCCCCC)C(=O)O)O[C@H](CO)[C@@H](OP(=O)(O)O)[C@@H]1OC(=O)C[C@@H](CCCCCCCCCCC)OC(=O)CCCCCCCCC)OCCCCCCCCCC	Non-toxic
CCCCCCCCCCC[C@H](CC(=O)N[C@H](CO[C@@H]1O[C@H](CO)[C@@H](OP(=O)(O)O)[C@H](OC(=O)C[C@@H](CCCCCCCCCCC)OCCCCCCCCCC)[C@H]1NC(=O)C[C@@H](CCCCCCCCCCC)OC(=O)CCCCCCCCC)C(=O)O)OCCCCCCCCCC	Toxic
CCCCCCCCCCC[C@H](CC(=O)N[C@H]1[C@H](OC[C@@H](NC(=O)C[C@@H](CCCCCCCCCCC)OC(=O)CCCCCCCCC)C(=O)O)O[C@H](CO)[C@@H](OP(=O)(O)O)[C@@H]1OC(=O)C[C@@H](CCCCCCCCCCC)OCCCCCCCCCC)OCCCCCCCCCC	Toxic
CCCCCCCCCCC[C@H](CC(=O)N[C@H]1[C@H](OC[C@H](NC(=O)C[C@@H](CCCCCCCCCCC)OC(=O)CCCCCCCCC)C(=O)O)O[C@H](CO)[C@@H](OP(=O)(O)O)[C@@H]1OC(=O)C[C@@H](CCCCCCCCCCC)OC(=O)CCCCCCCCC)OC(=O)CCCCCCCCC	Toxic
CCCCCCCCCCC[C@H](CC(=O)N[C@H]1[C@H](OC[C@H](NC(=O)C[C@@H](CCCCCCCCCCC)OCCCCCCCCCC)C(=O)O)O[C@H](CO)[C@@H](OP(=O)(O)O)[C@@H]1OC(=O)C[C@@H](CCCCCCCCCCC)OCCCCCCCCCC)OCCCCCCCCCC	Toxic
